Assay results of several laboratories.

SMILES | host | sample | route | dose | notes | Vd
COc1ccc(C(O)COc2ccc(-c3csc(-c4ccc(OCC(O)c5ccc(OC)c(OC)c5)cc4)n3)cc2)cc1OC (stereo not drawn) | C57BL/6 mouse | plasma | intravenous | 3 mg/kg | – | 1.5 L/kg
CC[C@H](C)[C@@H]1NC(=O)[C@@](C)(NC(=O)[C@H](CCCNC(=N)N)NC(=O)[C@H](CC(C)C)NC(=O)[C@@H](NC(=O)[C@H](CCC(N)=O)NC(=O)[C@H](CC(C)C)NC(C)=O)[C@@H](C)O)CCCC=CCCC[C@@](C)(C(=O)N[C@@H](CC(C)C)C(=O)N[C@@H](Cc2ccc3ccccc3c2)C(N)=O)NC(=O)[C@H](CCCNC(=N)N)NC(=O)[C@H](CCC(N)=O)NC1=O | male BALB/c mouse | plasma | intravenous | 5 mg/kg | – | 0.0692 L/kg
CNCCN(C)c1cc(C#N)cc(CCc2cc(C)cc(N)n2)c1 | male BALB/c mouse | plasma | intravenous | 2 mg/kg | – | 14.8 L/kg
CNC(=O)c1cc(OC)cc2c(N3CCc4c(cc(Cn5ccnc5)cc4-c4cn(C)nc4C(F)(F)F)C3=O)ccnc12 | male CD-1 mouse | plasma | intravenous | 3 mg/kg | – | 0.4 L/kg
COc1cc(C(=O)N2CCC(N3CCN(C)CC3)CC2)ccc1Nc1ncc2c(n1)N(C)c1ccccc1C(=O)N2C | mouse | plasma | intravenous | 1 mg/kg | – | 1.71 L/kg
Cc1ccc2cncc(N3CCc4c(cc(Cn5ccnc5)cc4-c4cn(C)nc4C(F)(F)F)C3=O)c2c1 | male CD-1 mouse | plasma | intravenous | 3 mg/kg | – | 0.8 L/kg
C=CC(=O)N1CC2CC(n3nc(-c4ccc(C(=O)Nc5ccccn5)cc4)c4c(N)ncnc43)CC2C1 (stereo not drawn) | male BALB/c mouse | plasma | intravenous | 1 mg/kg | – | 0.67 L/kg
COc1nc(-c2cc(C)c(N[C@@H](C)c3ccc(F)cc3)nn2)ccc1-n1cnc(C)c1 | male CD-1 mouse | plasma | intravenous | 1 mg/kg | single dose | 1.02 L/kg
CCc1cc(OC)c2nccc(N3CCc4c(cc(Cn5ccnc5)cc4-c4cn(C)nc4C(F)(F)F)C3=O)c2c1 | male CD-1 mouse | plasma | intravenous | 3 mg/kg | – | 0.7 L/kg
CN1CCC(c2ccccc2CC(C)(C)Nc2nc(N3CCOCC3)nc(-n3c(C(F)F)nc4ccccc43)n2)CC1 | mouse | plasma | intravenous | 10 mg/kg | single dose | 5.61 L/kg
CC(C)(C)c1ccc(O)c(CN(Cc2cc(C(C)(C)C)ccc2O)C2CCC(NC(N)=O)CC2)c1 (stereo not drawn) | male C57BL/6 mouse | plasma | intraperitoneal | 5 mg/kg | single dose | 2.4 L
CN1CCN(CC2CCN(c3nccc4[nH]c(-c5cc(F)cc(F)c5)nc34)CC2)CC1 | BALB/c mouse | blood | intravenous | 2 mg/kg | – | 37 L/kg
